Source: ChEMBL document CHEMBL1828596, “Synthesis of methoxy- and bromo-substituted indirubins and their activities on apoptosis induction in human neuroblastoma cells” (Bioorg Med Chem Lett, 2011)
Active and inactive are the calls of the source. The rule behind the calls is not given here.

Tested on: SK-N-SH
Experiment: Cytotoxicity against human SK-N-SH cells assessed as cell viability after 48 hrs by MTT assay
Assay type: functional, cell-based
Details: not given
Method in brief: (§1)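 MTT viability assay in neuroblastoma lines (IMR-32, SK-N-SH, NB-39) and normal cells (NHDF, HUVEC). Cells were exposed to the indicated concentrations of compound or DMSO vehicle for 48 h. Survival is expressed relative to the vehicle control as mean ± SEM, n = 3.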
With COc1ccc2[nH]c(O)c(C3=Nc4ccccc4C3=O)c2c1 the Activity was “Active”. In the case of COc1ccc2c(c1)/C(=C1/Nc3ccccc3/C1=N\O)C(=O)N2, the Activity is reported as “Active”. In the case of O=C1Nc2cc(Br)ccc2/C1=C1/Nc2ccccc2/C1=N\O, the Activity is reported as “Active”. For O=C1C(c2c(O)[nH]c3ccccc23)=Nc2cc(Br)ccc21, the Activity was “inactive”. For O=Nc1c(-c2c(O)[nH]c3ccccc23)[nH]c2ccccc12 [INDIRUBIN-3-MONOXIME], the Activity was “Active”. In the case of COc1ccc2c(c1)C(=O)C(c1c(O)[nH]c3ccccc13)=N2, the Activity is reported as “Active”. For COc1ccc2c(c1)NC(=O)/C2=C1\Nc2ccccc2\C1=N/O, the Activity was “Active”. In the case of O=C1C(c2c(O)[nH]c3ccc(Br)cc23)=Nc2ccccc21, the Activity is reported as “inactive”. With COc1cccc2c1NC(=O)/C2=C1\Nc2ccccc2\C1=N/O the Activity was “Active”. For O=C1C(c2c(O)[nH]c3ccccc23)=Nc2ccc(Br)cc21, the Activity was “inactive”.

Tested on: not listed separately
Experiment: Cytotoxicity against human NHDF cells assessed as cell survival at 100 uM
Assay type: cell-based
Details: read-out: Activity
Method in brief: as §1
For COc1ccc2c(c1)C(=O)C(c1c(O)[nH]c3ccccc13)=N2, the viability at 100 µM was 80%.

Tested on: IMR-32
Experiment: Induction of apoptosis human IMR32 cells assessed as increase in early apoptotic cells at 100 uM after 48 hrs using annexin V-propidium iodide staining by flow cytometry
Assay type: functional, cell-based
Details: not given
Method in brief: (§2)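 IMR-32 cells were treated with compound at 100 μM or DMSO vehicle for 48 h; untreated cells served as the normal group. Cells were double-stained with Annexin V-Alexa Fluor 488 and propidium iodide and analysed by flow cytometry. Early apoptosis was read as Annexin+/PI− and late apoptosis as Annexin+/PI+. Groups were compared with one-way ANOVA and Bonferroni post hoc test versus vehicle.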
For COc1ccc2c(c1)C(=O)C(c1c(O)[nH]c3ccccc13)=N2, the Activity was “Active”.

Tested on: HUVEC
Experiment: Cytotoxicity against human HUVEC cells assessed as cell viability after 48 hrs by MTT assay
Assay type: cell-based
Details: not given
Method in brief: as §1
With COc1ccc2[nH]c(O)c(C3=Nc4ccccc4C3=O)c2c1 the Activity was “Toxic”. For O=C1C(c2c(O)[nH]c3ccccc23)=Nc2cc(Br)ccc21, the Activity was “Non-toxic”. With O=Nc1c(-c2c(O)[nH]c3ccccc23)[nH]c2ccccc12 [INDIRUBIN-3-MONOXIME] the Activity was “Non-toxic”. For COc1ccc2c(c1)C(=O)C(c1c(O)[nH]c3ccccc13)=N2, the Activity was “Non-toxic”. In the case of COc1ccc2c(c1)NC(=O)/C2=C1\Nc2ccccc2\C1=N/O, the Activity is reported as “Non-toxic”. With O=C1C(c2c(O)[nH]c3ccc(Br)cc23)=Nc2ccccc21 the Activity was “Non-toxic”. With O=C1C(c2c(O)[nH]c3ccccc23)=Nc2ccc(Br)cc21 the Activity was “Non-toxic”.

Tested on: NB39
Experiment: Cytotoxicity against human NB39 cells assessed as cell viability after 48 hrs by MTT assay
Assay type: functional, cell-based
Details: not given
Method in brief: as §1
With COc1ccc2[nH]c(O)c(C3=Nc4ccccc4C3=O)c2c1 the Activity was “Active”. In the case of COc1ccc2c(c1)/C(=C1/Nc3ccccc3/C1=N\O)C(=O)N2, the Activity is reported as “Active”. In the case of O=C1Nc2cc(Br)ccc2/C1=C1/Nc2ccccc2/C1=N\O, the Activity is reported as “Active”. With O=C1C(c2c(O)[nH]c3ccccc23)=Nc2cc(Br)ccc21 the Activity was “inactive”. In the case of O=Nc1c(-c2c(O)[nH]c3ccccc23)[nH]c2ccccc12 [INDIRUBIN-3-MONOXIME], the Activity is reported as “Active”. In the case of COc1ccc2c(c1)C(=O)C(c1c(O)[nH]c3ccccc13)=N2, the Activity is reported as “Active”. With COc1ccc2c(c1)NC(=O)/C2=C1\Nc2ccccc2\C1=N/O the Activity was “Active”. With O=C1C(c2c(O)[nH]c3ccc(Br)cc23)=Nc2ccccc21 the Activity was “inactive”. In the case of COc1cccc2c1NC(=O)/C2=C1\Nc2ccccc2\C1=N/O, the Activity is reported as “Active”. In the case of O=C1C(c2c(O)[nH]c3ccccc23)=Nc2ccc(Br)cc21, the Activity is reported as “inactive”.

Tested on: SK-N-SH
Experiment: Cytotoxicity against human SK-N-SH cells assessed as cell survival at 100 uM
Assay type: functional
Details: read-out: Activity
Method in brief: as §1
In the case of COc1ccc2c(c1)C(=O)C(c1c(O)[nH]c3ccccc13)=N2, the viability at 100 µM is reported as 10%.

Tested on: not listed separately
Experiment: Cytotoxicity against human NB39 cells assessed as cell survival at 100 uM
Assay type: functional
Details: read-out: Activity
Method in brief: as §1
COc1ccc2c(c1)C(=O)C(c1c(O)[nH]c3ccccc13)=N2 gave a viability at 100 µM of 10%.

Tested on: IMR-32
Experiment: Induction of apoptosis in human IMR32 cells assessed as appearance of fragmented nuclei at 1 x 10^-6 to 1 x 10^-4 M after 24 hrs using Hoechst 33342 staining by fluorescent microscopic analysis
Assay type: functional, cell-based
Details: not given
Method in brief: (§3)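 IMR-32 cells were exposed to compound (1 × 10⁻⁶–1 × 10⁻⁴ M) or cisplatin (1 × 10⁻⁴ M) for 24 h, then stained with Hoechst 33342. Phase-contrast and fluorescence microscopy were used to assess nuclear morphology (shrinkage, chromatin condensation, fragmented nuclei).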
In the case of COc1ccc2c(c1)C(=O)C(c1c(O)[nH]c3ccccc13)=N2, the Activity is reported as “Active”.

Tested on: NHDF
Experiment: Cytotoxicity against human NHDF cells assessed as cell viability after 48 hrs by MTT assay
Assay type: cell-based
Details: not given
Method in brief: as §1
With COc1ccc2[nH]c(O)c(C3=Nc4ccccc4C3=O)c2c1 the Activity was “Toxic”. In the case of O=C1C(c2c(O)[nH]c3ccccc23)=Nc2cc(Br)ccc21, the Activity is reported as “Non-toxic”. In the case of COc1ccc2c(c1)C(=O)C(c1c(O)[nH]c3ccccc13)=N2, the Activity is reported as “Non-toxic”. With COc1ccc2c(c1)NC(=O)/C2=C1\Nc2ccccc2\C1=N/O the Activity was “Non-toxic”. For O=C1C(c2c(O)[nH]c3ccc(Br)cc23)=Nc2ccccc21, the Activity was “Non-toxic”. In the case of O=C1C(c2c(O)[nH]c3ccccc23)=Nc2ccc(Br)cc21, the Activity is reported as “Non-toxic”.

Tested on: IMR-32
Experiment: Induction of apoptosis human IMR32 cells assessed as increase in late apoptotic cells at 100 uM after 48 hrs using annexin V-propidium iodide staining by flow cytometry
Assay type: functional, cell-based
Details: not given
Method in brief: as §2
In the case of COc1ccc2c(c1)C(=O)C(c1c(O)[nH]c3ccccc13)=N2, the Activity is reported as “Active”.

Tested on: IMR-32
Experiment: Induction of apoptosis in human IMR32 cells assessed as cellular shrinkage at 1 x 10^-6 to 1 x 10^-4 M after 24 hrs using Hoechst 33342 staining by fluorescent microscopic analysis
Assay type: functional, cell-based
Details: not given
Method in brief: as §3
With COc1ccc2c(c1)C(=O)C(c1c(O)[nH]c3ccccc13)=N2 the Activity was “Active”.

Tested on: IMR-32
Experiment: Induction of apoptosis in human IMR32 cells assessed as chromatin condensation at 1 x 10^-6 to 1 x 10^-4 M after 24 hrs using Hoechst 33342 staining by fluorescent microscopic analysis
Assay type: functional, cell-based
Details: not given
Method in brief: as §3
For COc1ccc2c(c1)C(=O)C(c1c(O)[nH]c3ccccc13)=N2, the Activity was “Active”.

Tested on: IMR-32
Experiment: Cytotoxicity against human IMR32 cells assessed as cell survival at 100 uM
Assay type: functional
Details: read-out: Activity
Method in brief: as §1
COc1ccc2c(c1)C(=O)C(c1c(O)[nH]c3ccccc13)=N2 gave a viability at 100 µM of 10%.

Tested on: not listed separately
Experiment: Cytotoxicity against human HUVEC cells assessed as cell survival at 100 uM
Assay type: cell-based
Details: read-out: Activity
Method in brief: as §1
For COc1ccc2c(c1)C(=O)C(c1c(O)[nH]c3ccccc13)=N2, the viability at 100 µM was 40%.

Tested on: IMR-32
Experiment: Cytotoxicity against human IMR32 cells assessed as cell viability after 48 hrs by MTT assay
Assay type: functional, cell-based
Details: not given
Method in brief: as §1
For COc1ccc2[nH]c(O)c(C3=Nc4ccccc4C3=O)c2c1, the Activity was “Active”. For COc1ccc2c(c1)/C(=C1/Nc3ccccc3/C1=N\O)C(=O)N2, the Activity was “Active”. In the case of O=C1Nc2cc(Br)ccc2/C1=C1/Nc2ccccc2/C1=N\O, the Activity is reported as “Active”. In the case of O=C1C(c2c(O)[nH]c3ccccc23)=Nc2cc(Br)ccc21, the Activity is reported as “inactive”. With O=Nc1c(-c2c(O)[nH]c3ccccc23)[nH]c2ccccc12 [INDIRUBIN-3-MONOXIME] the Activity was “Active”. In the case of COc1ccc2c(c1)C(=O)C(c1c(O)[nH]c3ccccc13)=N2, the Activity is reported as “Active”. With COc1ccc2c(c1)NC(=O)/C2=C1\Nc2ccccc2\C1=N/O the Activity was “Active”. For O=C1C(c2c(O)[nH]c3ccc(Br)cc23)=Nc2ccccc21, the Activity was “inactive”. With COc1cccc2c1NC(=O)/C2=C1\Nc2ccccc2\C1=N/O the Activity was “Active”. For O=C1C(c2c(O)[nH]c3ccccc23)=Nc2ccc(Br)cc21, the Activity was “inactive”.
